Test results reported in ChEMBL document CHEMBL1149273, “Calcitriol derivatives with two different side chains at C-20. II. Diastereoselective syntheses of the metabolically produced 24(R)-hydroxygemini” (J Med Chem, 2004).

Columns and labels:
[1] = Maximum tolerated dose in mouse; format: ADME, organism-based; details: in vivo
Mus musculus [2] = test: Effect on calcium level in mouse at 3 […] after four diurnal doses; format: functional, organism-based
Summary of the method: (§1)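 Mice received four diurnal administrations of drug in Miglyol vehicle, with vehicle-dosed controls, across a series of dose levels. Calcium levels (mg/dL) were then measured and reported with standard errors. The […] was assigned from these calcium levels.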

Mus musculus [3] = test: Effect on calcium level in mouse at 1 […] after four diurnal doses; format: functional, organism-based; summary of the method: as §1
Mus musculus [4] = test: Effect on calcium level in mouse at 10 […] after four diurnal doses; format: functional, organism-based; summary of the method: as §1
Kidney = test: Metabolic stability in rat kidney perfusate; format: ADME, tissue-based
[5] = Inhibition of INFgamma release in MLR cells; format: functional, cell-based; details: Homo sapiens
[6] = Inhibition of INFgamma release in MLR cells relative to calcitriol; format: functional, Homo sapiens
Mus musculus [7] = test: Effect on calcium level in mouse at 30 […] after four diurnal doses; format: functional, organism-based; summary of the method: as §1
Mus musculus [8] = test: Effect on calcium level in mouse at 100 […] after four diurnal doses; format: functional, organism-based; summary of the method: as §1
Mus musculus [9] = test: Effect on calcium level in mouse at 0.3 ug/kg after four diurnal doses

SMILES | MTD [1] | Calcium level (Mus musculus [2]) | Calcium level (Mus musculus [3]) | Calcium level (Mus musculus [4]) | Stability (Kidney) | IC50 [5] | Ratio IC50 [6] | Calcium level (Mus musculus [7]) | Calcium level (Mus musculus [8]) | Calcium level (Mus musculus [9])
C=C1/C(=C\C=C2/CCC[C@]3(C)[C@@H](C(CCCC(C)(C)O)CCCC(C)(C)O)CC[C@@H]23)C[C@@H](O)C[C@@H]1O | < 1 µg/kg | 12.3 mg/dL | 11.1 mg/dL | 16.7 mg/dL | 80% | 0.004 nM | 0.1 | – | – | –
CC(C)(O)CCC[C@@H](CC[C@@H](O)C(C)(C)O)[C@H]1CC[C@H]2/C(=C/C=C3C[C@@H](O)C[C@H](O)C3)CCC[C@]12C | > 100 µg/kg | 9.9 mg/dL | 9.53 mg/dL | 9.43 mg/dL | – | 3.86 nM | 160 | 9.43 mg/dL | 9.57 mg/dL | –
CC(C)(O)CCCC(CCCC(C)(C)O)[C@H]1CC[C@H]2/C(=C/C=C3C[C@@H](O)C[C@H](O)C3)CCC[C@]12C | 3 µg/kg | 10 mg/dL | – | 12.5 mg/dL | 80% | 0.044 nM | 1.8 | 16.5 mg/dL | – | –
C=C1/C(=C\C=C2/CCC[C@]3(C)[C@@H]([C@H](CCCC(C)(C)O)CC[C@@H](O)C(C)(C)O)CC[C@@H]23)C[C@@H](O)C[C@@H]1O | 3 µg/kg | 9.73 mg/dL | 9.7 mg/dL | – | – | 0.08 nM | 2.5 | – | – | 9.6 mg/dL
CC(C)(O)CCC[C@H](CC[C@@H](O)C(C)(C)O)[C@H]1CC[C@H]2/C(=C/C=C3C[C@@H](O)C[C@H](O)C3)CCC[C@]12C | 30 µg/kg | 9.37 mg/dL | 9.63 mg/dL | 9.57 mg/dL | – | 0.781 nM | 31 | 9.77 mg/dL | 10.8 mg/dL | –
C=C1/C(=C\C=C2/CCC[C@]3(C)[C@@H]([C@@H](CCCC(C)(C)O)CC[C@@H](O)C(C)(C)O)CC[C@@H]23)C[C@@H](O)C[C@@H]1O | 3 µg/kg | 9.63 mg/dL | 9.73 mg/dL | – | – | 0.579 nM | 18 | – | – | 9.8 mg/dL
C=C1/C(=C\C=C2/CCC[C@]3(C)[C@@H]([C@H](C)CCCC(C)(C)O)CC[C@@H]23)C[C@@H](O)C[C@@H]1O [CALCITRIOL] | – | – | – | – | < 50% | – | – | – | – | –
